The source made the active and inactive calls. The rule behind the calls is not given here.
Columns and labels:
Leishmania donovani [1] = test: Antileishmanial activity against Leishmania donovani amastigote forms infected in Balb/c mouse assessed as inhibition of parasitic burden in spleen at 50 mg/kg, ip administered for 5 consecutive days measured on day 7 post last treatment by Giemsa staining based assay relative to control; format: functional; conditions: 168 h
[2] = Elimination rate constant in Swiss mouse at 50 mg/kg, po by LC-MS/MS analysis; format: ADME, organism-based; conditions: in vivo
[3] = Cmax in Swiss mouse at 50 mg/kg, po by LC-MS/MS analysis; format: ADME, organism-based; design: dose 50 mg/kg, route oral; conditions: in vivo
[4] = Apparent clearance in Swiss mouse at 50 mg/kg, po by LC-MS/MS analysis; format: ADME, organism-based; conditions: in vivo
[5] = Half life in mouse liver S9 fractions at 1 mM in presence of NADPH by HPLC method; format: ADME, tissue-based
[6] = Cytotoxicity against African green monkey Vero cells assessed as cell viability up to 200 uM after 72 hrs by MTT assay relative to control; format: cell-based; conditions: chlorocebus sabaeus, read-out: Activity
[7] = Apparent volume of distribution in Swiss mouse at 50 mg/kg, po by LC-MS/MS analysis; format: ADME, organism-based; conditions: in vivo
Leishmania donovani [8] = test: Antileishmanial activity against Leishmania donovani MHOM/IN/80/DD8 amastigote forms harboring luciferase gene infected in mouse J774 cells at 6.25 to 12.5 uM up to 4 days by Steady-Glo reagent based luminescence assay; format: functional, cell-based
In short: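 Infected J774 macrophages held at 37 °C with two-fold dilutions from 200 to 6.25 µM. Intracellular amastigote growth followed by luciferase activity in lysed macrophages, expressed as RLU, over time. Three independent experiments.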

Leishmania donovani [9] = test: Antileishmanial activity against Leishmania donovani amastigote forms infected in Balb/c mouse assessed as inhibition of parasitic burden in liver at 50 mg/kg, ip administered for 5 consecutive days measured 1 week post last treatment by Giemsa staining based assay relative to control; format: functional; conditions: 168 h
Leishmania donovani [10] = test: Antileishmanial activity against Leishmania donovani amastigote forms infected in Balb/c mouse assessed as inhibition of parasitic burden in liver at 50 mg/kg, ip administered for 5 consecutive days measured on day 7 post last treatment by Giemsa staining based assay relative to control; format: functional; conditions: 168 h
Leishmania donovani [11] = test: Antileishmanial activity against Leishmania donovani amastigote forms infected in Balb/c mouse assessed as inhibition of parasitic burden in spleen at 25 mg/kg, ip co-treated with 5 mg/kg, po miltefosine administered for 5 consecutive days measured on day 4 and 7 post last treatment by Giemsa staining based assay relative to control; format: functional
In short: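 Combination study with seven groups of 5 infected BALB/c mice, including vehicle (8% DMSO i.p.), infected untreated and miltefosine-alone groups. Treatment daily for 5 days, test compound i.p. and miltefosine orally. Mice killed on days 4 and 7 post-treatment; liver and spleen parasite load counted on Giemsa-stained stamp smears and expressed as LDU relative to infected untreated mice. Mean ± SD, n = 5, three independent experiments.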

Leishmania donovani [12] = test: Induction of apoptosis in Leishmania donovani MHOM/IN/80/DD8 promastigote forms assessed as DNA fragmentation at 50 uM after 48 hrs by propidium iodide staining based TUNEL assay; format: functional
In short: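 DNA fragmentation detected by TUNEL under fluorescence and phase-contrast microscopy, with counts of TUNEL-positive cells; three independent experiments.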

Leishmania donovani [13] = test: Induction of mitochondrial membrane potential loss in Leishmania donovani MHOM/IN/80/DD8 promastigote forms at 50 uM after 12 hrs by JC-1 staining based flow cytometry (reference value: 5.02%); format: functional
[14] = Metabolic stability in mouse liver S9 fractions assessed as rate constant for metabolism at 1 mM after 60 mins in presence of NADPH by HPLC method; format: ADME, tissue-based
Mus musculus [15] = test: Increase in iNOS mRNA expression level in Balb/c mouse splenocytes infected with Leishmania donovani amastigote forms at 25 mg/kg, ip for 5 consecutive days measured on day 4 post last treatment by RT-PCR assay relative to control; format: functional
In short: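 Infected BALB/c mice dosed for 5 consecutive days (test compound i.p. in 8% DMSO, miltefosine oral), n = 5 per group; splenocytes taken day 4 and day 7 post-treatment. Total RNA extracted and iNOS mRNA quantified by real-time PCR, normalized to mouse β-actin, expressed as fold change over uninfected controls.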

Leishmania donovani [16] = test: Induction of apoptosis in Leishmania donovani MHOM/IN/80/DD8 promastigote forms assessed as late apoptotic cells at IC50 after 48 hrs by Annexin V-FITC/propidium iodide staining based flow cytometry (reference value: 0.86%); format: functional
Mus musculus [17] = test: Decrease in IL-10 level in Balb/c mouse splenocytes infected with Leishmania donovani amastigote forms at 25 mg/kg, ip co-treated with 5 mg/kg, po miltefosine administered for 5 consecutive days measured on day 4 post last treatment by sandwich ELISA relative to control; format: functional
In short: (§1)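 Splenocytes (2×10^6) from treated infected BALB/c mice taken on day 4 or 7 post-treatment. Cultured in phenol-red-free RPMI 1640 with 5 μg/mL soluble L. donovani antigen for 72 h at 37 °C, 5% CO2. Supernatant cytokines measured by sandwich ELISA against a standard curve. Mean ± SD, n = 5 mice per group, three independent experiments.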

Leishmania donovani [18] = test: Antileishmanial activity against Leishmania donovani MHOM/IN/80/DD8 promastigote forms harboring luciferase gene at 25 uM after 72 hrs by Steady-Glo reagent based luminescence assay relative to control; format: functional; conditions: MHOM/IN/80/DD8, 72 h, read-out: GI
In short: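 Exponential-phase Dd8-Luc promastigotes at 1×10^6/mL in M199 with 10% FBS, 24 °C, given 50 and 25 µM for 72 h. Vehicle 0.1% DMSO. Steady-Glo added 1:1, luminescence (RLU) read. IC50 from four-parameter Hill regression, derived only where inhibition exceeded 90%. Means of at least three independent experiments.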

Mus musculus [19] = test: Toxicity in Balb/c mouse infected with Leishmania donovani amastigote forms assessed as changes in body weight at 12.5 to 200 mg/kg, ip administered for 5 consecutive days; format: organism-based; conditions: in vivo
In short: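 L. donovani-infected BALB/c mice (15-day infection, 5 per group) dosed for five consecutive days: test compound 12.5–200 mg/kg i.p. in 8% DMSO, miltefosine orally in TDW, alone or in combination. Body weight followed after treatment.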

[20] = Cytotoxicity against African green monkey Vero cells assessed as reduction in cell viability after 72 hrs by MTT assay; format: cell-based; conditions: chlorocebus sabaeus
In short: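 Vero and J774 cells seeded at 1×10^5 per well for 24 h, then exposed 72 h to seven two-fold dilutions from 500 to 7.81 μM. MTT solution (5 mg/mL stock) added for 2 h at 37 °C, formazan dissolved in DMSO and read at 540 nm. CC50 derived by the Huber and Koella method.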

Leishmania donovani [21] = test: Induction of mitochondrial membrane potential loss in Leishmania donovani MHOM/IN/80/DD8 promastigote forms at 50 uM after 24 hrs by JC-1 staining based flow cytometry (reference value: 5.02%); format: functional
Leishmania donovani [22] = test: Induction of apoptosis in Leishmania donovani MHOM/IN/80/DD8 promastigote forms assessed as early apoptotic cells at IC50 after 48 hrs by Annexin V-FITC/propidium iodide staining based flow cytometry (reference value: 7.41%); format: functional
Mus musculus [23] = test: Increase in IFN-gamma level in Balb/c mouse splenocytes infected with Leishmania donovani amastigote forms at 25 mg/kg, ip co-treated with 5 mg/kg, po miltefosine administered for 5 consecutive days measured on day 7 post last treatment by sandwich ELISA relative to control; format: functional; in short: as §1

SMILES: COc1ccc(C2C3=C(CCC3=O)Nc3c2c(-c2c[nH]c4ccccc24)nn3-c2ccc(Cl)c(Cl)c2)cc1OC (stereo not drawn)
- inhibition in vivo at 50 mg/kg (Leishmania donovani [1]): > 91%
- k el [2]: 3.89e-05 s⁻¹
- Cmax [3]: 4.88 µM
- CL/F [4]: 47.3 mL/min/kg
- half-life at 1000 µM [5]: 50.5 min
- viability at 72 h [6]: > 95%
- Vd/F [7]: 19.6 L/kg
- Activity (Leishmania donovani [8]): Active
- inhibition in vivo at 50 mg/kg (Leishmania donovani [9]): > 93%
- inhibition in vivo at 50 mg/kg (Leishmania donovani [10]): > 93%
- inhibition (INH) (Leishmania donovani [11]): >97%
- Activity (Leishmania donovani [12]): Active
- Activity (Leishmania donovani [13]): 32.9%
- k el at 1 h, 1000 µM [14]: 0.000217 s⁻¹
- fold change (FC) (Mus musculus [15]): 4.9
- Activity (Leishmania donovani [16]): 21%
- inhibition (INH) (Mus musculus [17]): 91%
- inhibition of growth at 25 µM (Leishmania donovani [18]): 91.7%
- Activity (Mus musculus [19]): Non-Toxic
- CC50 at 72 h [20]: 438 µM
- Activity (Leishmania donovani [21]): 52.6%
- Activity (Leishmania donovani [22]): 17.2%
- fold change (FC) (Mus musculus [23]): 8.5

Reference: ChEMBL document CHEMBL3992522, “Antileishmanial Activity of Pyrazolopyridine Derivatives and Their Potential as an Adjunct Therapy with Miltefosine” (J Med Chem, 2017)
